An excerpt weighted towards active compounds, which were near 2.1% of everything screened.
Runt-CBFb FRET – inhibitors of RUNX1 Runt–CBFb binding, primary screen, biochemical, FRET, Cerulean-Runt, Venus-CBFb, uHTS. inhibition, % at 20 µM. Cerulean-Runt/Venus-CBFb FRET ratio 530/480, 1 h. Runt-related transcription factor 1 (Homo sapiens) + Core-binding factor subunit beta …. 0.46% of 220,000 active. AID 1496, 2009;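 active = inhibition over about 50% at 20 µM in the single-dose screen, limit read from the data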;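 also: 0% = DMSO wells and 100% = excess unlabeled CBFb competitor control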
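Assay system: Cerulean-Runt domain fusion protein, energy donor; Signal: fluorescence energy transfer, 422 nm excitation, 530/480 nm emission; Timing: 1 h compound exposure, room temperature; Control set: unlabeled CBFb; Medium: Tris buffer pH 7.5 with salts and BSA; Compound: single test concentration of 20 µM, 1% DMSO final; Probe or stimulus: Venus-CBFb 100 nM.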
Hck Nef HTS – inhibitors of Nef-activated human Hck kinase, primary screen, biochemical, Z-Lyte FRET, 384-well, Hck-YEEI. Tyrosine-protein kinase HCK (Homo sapiens), P08631. Recombinant Hck-YEEI plus Nef, Z-Lyte FRET kinase assay. inhibition, % at 20 µM. 0.68% of 220,000 active;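 active = Hck-Nef kinase inhibition above about 50%, limit read from the data; inactive = inhibition below that limit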;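 also: 0% = DMSO with Hck plus Nef and 100% = Hck alone without Nef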
RanGTP-Impb inh – inhibitors of RanGTP-importin-beta interaction, primary screen, biochemical, FRET, CFP-Ran, YFP-importin-beta, homogeneous; Ran GTPase (GTP-bound) - importin-beta complex; cell-free CFP-Ran/YFP-importin-beta FRET ratio; inhibition, % (no concentration beside the values); 1.1% of 300,000 active;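 active = more than half of the replicate wells show a fall in the fluorescence ratio signal beyond about 16%, limit read from the data, passing the limit was not always enough; inconclusive = exactly half of the replicate wells pass the set limit; inactive = fewer than half of replicates pass the limit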;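 also: 0% = DMSO wells and 100% = Ran loaded with GDP instead of GTP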
TbHK1 inh – Trypanosoma brucei hexokinase 1 inhibitors, primary screen, biochemical, G6PDH-coupled NADH absorbance, MLSCN library. hexokinase 1 [Trypanosoma brucei]. recombinant TbHK1, G6PDH-coupled NADH A340. inhibition, % at 10 µM. 0.11% of 220,000 active. AID 1430, 2008;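 active = inhibition of 50% or more in the single-dose primary screen; inactive = inhibition below 50%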
p97 inhibitor – inhibitors of human p97 ATPase, primary screen, biochemical. Transitional endoplasmic reticulum ATPase (Homo sapiens), P55072. recombinant p97 ATPase, Kinase-Glo ATP luminescence, 3 h. inhibition, % at 8 µM. 0.42% of 220,000 active. AID 1481, 2009; in the data active = inhibition above about 15%;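 also: 0% = DMSO vehicle and 100% = wells lacking enzyme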
Target sequence (P55072 whole entry, looked up): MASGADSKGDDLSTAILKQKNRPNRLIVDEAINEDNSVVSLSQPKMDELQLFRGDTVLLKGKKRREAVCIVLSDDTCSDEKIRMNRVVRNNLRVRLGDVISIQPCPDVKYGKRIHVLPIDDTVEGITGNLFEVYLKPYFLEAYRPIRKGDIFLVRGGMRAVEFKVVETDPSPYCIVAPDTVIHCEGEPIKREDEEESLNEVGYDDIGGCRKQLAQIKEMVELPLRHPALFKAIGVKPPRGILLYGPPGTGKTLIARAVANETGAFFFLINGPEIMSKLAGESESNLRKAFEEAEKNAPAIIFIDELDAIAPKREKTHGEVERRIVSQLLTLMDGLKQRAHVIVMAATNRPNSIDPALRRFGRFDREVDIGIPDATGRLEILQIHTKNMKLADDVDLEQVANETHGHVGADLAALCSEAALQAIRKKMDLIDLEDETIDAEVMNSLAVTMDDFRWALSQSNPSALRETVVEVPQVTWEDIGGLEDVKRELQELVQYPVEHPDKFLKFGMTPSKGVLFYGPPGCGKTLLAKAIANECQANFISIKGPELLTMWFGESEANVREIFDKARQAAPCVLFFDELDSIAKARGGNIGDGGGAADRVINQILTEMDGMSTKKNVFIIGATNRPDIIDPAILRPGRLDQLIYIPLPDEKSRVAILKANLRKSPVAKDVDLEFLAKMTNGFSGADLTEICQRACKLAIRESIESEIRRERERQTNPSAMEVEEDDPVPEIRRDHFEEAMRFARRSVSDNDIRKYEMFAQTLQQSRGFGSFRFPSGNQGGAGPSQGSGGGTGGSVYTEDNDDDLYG
Runt-SMMHC FRET – inhibitors of RUNX1 Runt–CBFb-SMMHC binding, primary screen, biochemical, FRET, Cerulean-Runt, Venus-CBFb-SMMHC, uHTS; AID 1434, 2008; Cerulean-Runt/Venus-CBFb-SMMHC FRET ratio 530/480, 1 h; Runt-related transcription factor 1 (Homo sapiens) + Core-binding factor subunit beta …; inhibition, % at 20 µM; 0.74% of 220,000 active;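 active = mean inhibition across duplicate retests at 20 µM reaching about 50%, limit read from the data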;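 also: 0% = DMSO wells and 100% = wells with excess untagged CBFb-SMMHC; inhibitors lower the FRET ratio by blocking Runt binding to CBFb-SMMHC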
Runt-CBFb TRFRET – inhibitors of RUNX1 Runt–CBFb binding, biochemical, TR-FRET. shares compounds with Runt-CBFb FRET. TR-FRET RUNX1 Runt domain-CBFb binding. inhibition, % at 20 µM. 20% of 480 active. AID 1502, 2009; in the data active = inhibition above about 40%
* marks the source's active call; other numbers are inactive results; ? = inconclusive; nt = no result given.

SMILES | Runt-CBFb FRET | Hck Nef HTS | RanGTP-Impb inh | TbHK1 inh | p97 inhibitor | Runt-SMMHC FRET | Runt-CBFb TRFRET
O=C(CSc1nnc(-c2ccc3c(c2)OCO3)n1-c1ccccc1)c1ccccc1 | -0.8 | 15.3 | 1.9 | -8.6 | -2.8 | -4.3 | nt
Cc1cc(C)c(NC(=S)NCC2CCN(C(C)c3ccccc3)C2)c(C)c1 (stereo unspecified) | 54.1* | -54.2 | 4.8 | 1.0 | -1.1 | 44.7 | 35.9
CCc1cccc(CC)c1NC(=O)COC(=O)c1ccc(F)c(S(=O)(=O)N(CC)CC)c1 | 0.0 | 1.0 | 3.3 | -4.9 | -3.1 | 0.6 | nt
CC(=O)N=c1c(C#N)cc2c(=O)n3ccccc3nc2n1CCCOC(C)C | 76.5* | 55.6* | 102.0* | -6.2 | 5.0 | 81.7* | 38.3
Cc1cc(=O)oc2c(CN3CCCCC3)c(O)c(Cl)cc12 | 62.1* | 124.8* | 8.8 | -22.2 | -5.5 | 134.5* | -6.2
CC(CN1CCCCC1)OC(=O)C(C)(c1ccccc1)c1ccccc1 (stereo unspecified) | -1.6 | -2.4 | -2.3 | 10.4 | -2.1 | -2.8 | nt
COCCCNC(=S)NCCCNc1nc2cc3c(cc2cc1C#N)OCO3 | 78.1* | 33.2 | 53.1* | -4.2 | 2.8 | 140.5* | 26.9
COc1ccc(C2=CC(=O)C=CC2=O)cc1 | 68.5* | 70.3* | 0.1 | 28.7 | 11.1 | 85.8* | 34.8
O=C1NC(c2ccc(Br)cc2)Nc2sc3c(c21)CCC3 (stereo unspecified) | 10.2 | -0.5 | -3.9 | -8.4 | 1.1 | -10.8 | nt
O=C1NCCCC2c3c(cc(Br)c(O)c3Br)OC12N1CCCCC1 (stereo unspecified) | 50.1* | 3.2 | 2.6 | -11.8 | 2.1 | 47.4 | 62.8*
Cc1ccc(C(=S)N2CCN(Cc3ccccc3)CC2)cc1 | 51.7* | 13.5 | 1.1 | 2.3 | 2.7 | 38.1 | 42.1*
C/C(=N\NC(=O)COc1ccc(C)cc1C(C)C)c1ccc(-n2ccnc2)cc1 | -6.2 | 0.8 | ? | 7.8 | 3.1 | -8.0 | nt
CCCn1c(=NC(=O)c2c(-c3c(F)cccc3Cl)noc2C)c(C(=O)OCC)cc2c(=O)n3ccccc3nc21 | 71.5* | 11.6 | 0.8 | -13.5 | 3.3 | 60.1* | -79.4
COCCOC(=O)c1c(N)n(CCCN2CCOCC2)c2nc3ccccc3nc12 | 51.0* | 30.5 | 11.0 | -32.4 | -1.2 | 96.9* | -3.8
COc1ccccc1N1CCN(S(=O)(=O)c2c(C)[nH]c(C)c2C(=O)N2CCCC2)CC1 | nt | nt | 4.1 | nt | nt | nt | nt
CS(=O)(=O)c1sc2nc(-c3cccs3)cc(-c3ccccc3)c2c1N | 54.4* | -0.1 | -2.5 | -20.1 | 3.5 | 85.3* | 17.3
COc1ccc2c(c1OC)C(=O)N(c1ccc(C)cc1)C2=O | 1.0 | 12.7 | 4.8 | -5.9 | 2.1 | 0.0 | nt
CN1CCN(C(=O)c2ccc3c(=O)n(-c4ccc(F)cc4)c(=S)[nH]c3c2)CC1 | 2.2 | 1.2 | -1.4 | -18.5 | 4.2 | 1.0 | nt
Cc1c(C)c2cc(Cl)c(O)c(CN3CCCC(C)C3)c2oc1=O (stereo unspecified) | 83.6* | 81.4* | ? | -24.6 | -2.2 | 139.4* | 32.6
CCOC(=O)c1cc2c(=O)n3ccccc3nc2n(Cc2ccco2)c1=NC(=O)c1cccc(OC)c1 | 98.8* | 29.8 | 33.0* | -6.9 | 6.6 | 86.3* | 55.4*
CN1C(=O)[C@@H]2[C@H](C1=O)[C@@H]1C(=O)Nc3ccccc3C(=O)N1[C@@H]2c1ccc(Br)cc1 | nt | nt | 2.0 | nt | nt | nt | nt
CCCCCCNC(=O)C(C#N)c1nc2ccccc2nc1N1CCOCC1 (stereo unspecified) | -9.2 | -3.4 | 6.3 | -2.6 | -7.2 | -109.9 | nt

From PubChem BioAssay
